ChEMBL document CHEMBL2157922, “Synthesis and antifungal activity of diverse C-2 pyridinyl and pyridinylvinyl substituted quinolines” (2012)
In brackets after ≈: the same amount, converted by molar mass.

Assays:
Cryptococcus neoformans [1] = assay: Antifungal activity against Cryptococcus neoformans IM 00319 after 48 hrs by broth microdilution technique; format: functional; settings: IM 00319, 48 h
Procedure, shortened: (§1)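 C. neoformans was tested by 96-well RPMI-1640 microdilution, with DMSO-matched growth and sterility control wells. Plates were incubated 48 h at 30 °C in a moist, dark chamber and read at OD405. % inhibition = 100 − (CTW − SCW)/(GCW − SCW), in duplicate. For the clinical isolates, MIC80 and MIC50 are the lowest concentrations giving 80% and 50% inhibition.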

Candida albicans [2] = assay: Antifungal activity against Candida albicans CCC 130 after 24 hrs by broth microdilution technique; settings: CCC 130, 24 h
Cryptococcus neoformans [3] = assay: Antifungal activity against Cryptococcus neoformans ATCC 32264 after 48 hrs by broth microdilution technique; format: functional; settings: ATCC 32264, 48 h
Procedure, shortened: (§2)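 Yeasts were tested by CLSI broth microdilution in RPMI-1640 buffered to pH 7.0 with MOPS, with compound from 250 down to 0.98 in DMSO stocks. Trays were held at 30 °C in a moist, dark chamber. MIC100, the lowest concentration giving total visual inhibition against the growth control, was read by eye at 48 h.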

Candida albicans [4] = assay: Antifungal activity against Candida albicans CCC 127 after 48 hrs by broth microdilution technique; format: functional; settings: CCC 127, 48 h
Candida albicans [5] = assay: Antifungal activity against Candida albicans CCC 126 after 48 hrs by broth microdilution technique; format: functional; settings: CCC 126, 48 h
Aspergillus fumigatus = assay: Antifungal activity against Aspergillus fumigatus ATCC 26934 after 48 hrs by broth microdilution technique; format: functional; settings: ATCC 26934, 48 h
Procedure, shortened: (§3)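 Moulds and dermatophytes were run by CLSI broth microdilution in MOPS-buffered RPMI-1640 at pH 7.0. Aspergillus was incubated at 30 °C and dermatophytes at 28–30 °C, in a moist, dark chamber. MIC100, the lowest concentration with no visible growth, was read visually at a time set by growth of the control fungus.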

Nannizzia gypsea = assay: Antifungal activity against Microsporum gypseum CCC 115 after 48 hrs by broth microdilution technique; format: functional; settings: CCC 115, 48 h; procedure, shortened: as §3
Pichia kudriavzevii = assay: Antifungal activity against Candida krusei CCC 117 after 48 hrs by broth microdilution technique; format: functional; settings: CCC 117, 48 h
Candida albicans [6] = assay: Antifungal activity against Candida albicans CCC 128 after 48 hrs by broth microdilution technique; format: functional; settings: CCC 128, 48 h
Cryptococcus neoformans [7] = assay: Antifungal activity against Cryptococcus neoformans IM 972751 after 48 hrs by broth microdilution technique; format: functional; settings: IM 972751, 48 h; procedure, shortened: as §1
[8] = tested on: Trichophyton mentagrophytes; assay: Antifungal activity against Trichophyton mentagrophytes ATCC 9972 after 48 hrs by broth microdilution technique; format: functional; settings: ATCC 9972, 48 h; procedure, shortened: as §3
Aspergillus flavus = assay: Antifungal activity against Aspergillus flavus ATCC 9170 after 48 hrs by broth microdilution technique; format: functional; settings: ATCC 9170, 48 h; procedure, shortened: as §3
Cryptococcus neoformans [9] = assay: Antifungal activity against Cryptococcus neoformans IM 972724 after 48 hrs by broth microdilution technique; format: functional; settings: IM 972724, 48 h; procedure, shortened: as §1
Cryptococcus neoformans [10] = assay: Antifungal activity against Cryptococcus neoformans ATCC 32264 at 15.6 ug/ml after 48 hrs; format: functional; settings: ATCC 32264, 48 h; procedure, shortened: as §1
Candida albicans [11] = assay: Antifungal activity against Candida albicans ATCC 10231 at 7.8 ug/ml after 24 hrs; format: functional; settings: ATCC 10231, 24 h
Procedure, shortened: (§4)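 C. albicans was grown in 96-well RPMI-1640 broth microdilution with compound wells diluted from DMSO stocks. Growth wells with matched DMSO and sterility wells were included. After 24 h at 30 °C in a moist, dark chamber, OD405 was read. % inhibition = 100 − (CTW − SCW)/(GCW − SCW) OD, done in duplicate.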

Trichophyton rubrum = assay: Antifungal activity against Trichophyton rubrum CCC 113 after 48 hrs by broth microdilution technique; format: functional; settings: CCC 113, 48 h
Cryptococcus neoformans [12] = assay: Antifungal activity against Cryptococcus neoformans IM 983036 after 48 hrs by broth microdilution technique; format: functional; settings: IM 983036, 48 h; procedure, shortened: as §1
Saccharomyces cerevisiae = assay: Antifungal activity against Saccharomyces cerevisiae ATCC 9763 after 48 hrs by broth microdilution technique; format: functional; settings: ATCC 9763, 48 h; procedure, shortened: as §2
Candida albicans [13] = assay: Antifungal activity against Candida albicans CCC 129 after 48 hrs by broth microdilution technique; format: functional; settings: CCC 129, 48 h
Cryptococcus neoformans [14] = assay: Antifungal activity against Cryptococcus neoformans ATCC 32264 at 31.2 ug/ml after 48 hrs; format: functional; settings: ATCC 32264, 48 h; procedure, shortened: as §1
Candida parapsilosis = assay: Antifungal activity against Candida parapsilosis CCC 124 after 48 hrs by broth microdilution technique; format: functional; settings: Lodderomyces parapsilosis, CCC 124, 48 h
Nakaseomyces glabratus = assay: Antifungal activity against Candida glabrata CCC 115 after 48 hrs by broth microdilution technique; format: functional; settings: CCC 115, 48 h
Cryptococcus neoformans [15] = assay: Antifungal activity against Cryptococcus neoformans IM 983040 after 48 hrs by broth microdilution technique; format: functional; settings: IM 983040, 48 h; procedure, shortened: as §1
Candida tropicalis = assay: Antifungal activity against Candida tropicalis CCC 131 after 48 hrs by broth microdilution technique; format: functional; settings: CCC 131, 48 h
Candida albicans [16] = assay: Antifungal activity against Candida albicans CCC 125 after 48 hrs by broth microdilution technique; format: functional; settings: CCC 125, 48 h
Aspergillus niger = assay: Antifungal activity against Aspergillus niger ATCC 9029 after 48 hrs by broth microdilution technique; format: functional; settings: ATCC 9029, 48 h; procedure, shortened: as §3
Candida albicans [17] = assay: Antifungal activity against Candida albicans CCC 130 after 48 hrs by broth microdilution technique; format: functional; settings: CCC 130, 48 h
Candida albicans [18] = assay: Antifungal activity against Candida albicans ATCC 10231 at 31.2 ug/ml after 24 hrs; format: functional; settings: ATCC 10231, 24 h; procedure, shortened: as §4
Candida albicans [19] = assay: Antifungal activity against Candida albicans ATCC 10231 at 15.6 ug/ml after 24 hrs; format: functional; settings: ATCC 10231, 24 h; procedure, shortened: as §4
Candida albicans [20] = assay: Antifungal activity against Candida albicans ATCC 10231 after 48 hrs by broth microdilution technique; format: functional; settings: ATCC 10231, 48 h; procedure, shortened: as §2
Cryptococcus neoformans [21] = assay: Antifungal activity against Cryptococcus neoformans IM 042074 after 48 hrs by broth microdilution technique; format: functional; settings: IM 042074, 48 h; procedure, shortened: as §1

MIC50 (Cryptococcus neoformans [1]): 31.2 µg/mL (≈ 151 µM)
MIC80 (Cryptococcus neoformans [1]): 31.2 µg/mL (≈ 151 µM)
MIC50 (Candida albicans [2]): 15.6 µg/mL (≈ 75.6 µM)
MIC (Cryptococcus neoformans [3]): 62 µg/mL (≈ 301 µM)
MIC50 (Cryptococcus neoformans [3]): 15.6 µg/mL (≈ 75.6 µM)
MIC80 (Cryptococcus neoformans [3]): 15.6 µg/mL (≈ 75.6 µM)
MIC50 (Candida albicans [4]): 7.8 µg/mL (≈ 37.8 µM)
MIC80 (Candida albicans [4]): 15.6 µg/mL (≈ 75.6 µM)
MIC50 (Candida albicans [5]): 15.6 µg/mL (≈ 75.6 µM)
MIC80 (Candida albicans [5]): 31.2 µg/mL (≈ 151 µM)
MIC (Aspergillus fumigatus): 62 µg/mL (≈ 301 µM)
MIC (Nannizzia gypsea): 62 µg/mL (≈ 301 µM)
MIC50 (Pichia kudriavzevii): 31.2 µg/mL (≈ 151 µM)
MIC80 (Pichia kudriavzevii): 62.5 µg/mL (≈ 303 µM)
MIC50 (Candida albicans [6]): 7.8 µg/mL (≈ 37.8 µM)
MIC80 (Candida albicans [6]): 15.6 µg/mL (≈ 75.6 µM)
MIC50 (Cryptococcus neoformans [7]): 7.8 µg/mL (≈ 37.8 µM)
MIC80 (Cryptococcus neoformans [7]): 31.2 µg/mL (≈ 151 µM)
MIC [8]: 62 µg/mL (≈ 301 µM)
MIC (Aspergillus flavus): 62 µg/mL (≈ 301 µM)
MIC50 (Cryptococcus neoformans [9]): 31.2 µg/mL (≈ 151 µM)
MIC80 (Cryptococcus neoformans [9]): 31.2 µg/mL (≈ 151 µM)
MIC (Trichophyton rubrum): 62 µg/mL (≈ 301 µM)
MIC50 (Cryptococcus neoformans [12]): 7.8 µg/mL (≈ 37.8 µM)
MIC80 (Cryptococcus neoformans [12]): 31.2 µg/mL (≈ 151 µM)
MIC (Saccharomyces cerevisiae): 62 µg/mL (≈ 301 µM)
MIC50 (Candida albicans [13]): 7.8 µg/mL (≈ 37.8 µM)
MIC80 (Candida albicans [13]): 15.6 µg/mL (≈ 75.6 µM)
MIC50 (Candida parapsilosis): 15.6 µg/mL (≈ 75.6 µM)
MIC80 (Candida parapsilosis): 31.2 µg/mL (≈ 151 µM)
MIC50 (Nakaseomyces glabratus): 15.6 µg/mL (≈ 75.6 µM)
MIC80 (Nakaseomyces glabratus): 15.6 µg/mL (≈ 75.6 µM)
MIC50 (Cryptococcus neoformans [15]): 15.6 µg/mL (≈ 75.6 µM)
MIC80 (Cryptococcus neoformans [15]): 31.2 µg/mL (≈ 151 µM)
MIC50 (Candida tropicalis): 15.6 µg/mL (≈ 75.6 µM)
MIC80 (Candida tropicalis): 31.2 µg/mL (≈ 151 µM)
MIC50 (Candida albicans [16]): 15.6 µg/mL (≈ 75.6 µM)
MIC80 (Candida albicans [16]): 15.6 µg/mL (≈ 75.6 µM)
MIC (Aspergillus niger): 62 µg/mL (≈ 301 µM)
MIC80 (Candida albicans [17]): 31.2 µg/mL (≈ 151 µM)
MIC (Candida albicans [20]): 62 µg/mL (≈ 301 µM)
MIC50 (Candida albicans [20]): 7.8 µg/mL (≈ 37.8 µM)
MIC80 (Candida albicans [20]): 15.6 µg/mL (≈ 75.6 µM)
MIC50 (Cryptococcus neoformans [21]): 15.6 µg/mL (≈ 75.6 µM)
MIC80 (Cryptococcus neoformans [21]): 31.2 µg/mL (≈ 151 µM)
SMILES: c1ccc2nc(-c3ccncc3)ccc2c1
MFC (Cryptococcus neoformans [3]): 125 µg/mL (≈ 606 µM)
MFC (Aspergillus fumigatus): 125 µg/mL (≈ 606 µM)
MFC (Nannizzia gypsea): 62 µg/mL (≈ 301 µM)
MFC [8]: 62 µg/mL (≈ 301 µM)
MFC (Aspergillus flavus): 125 µg/mL (≈ 606 µM)
inhibition at 15.6 µg/mL (Cryptococcus neoformans [10]): 80%
inhibition at 7.8 µg/mL (Candida albicans [11]): 50%
MFC (Trichophyton rubrum): 62 µg/mL (≈ 301 µM)
MFC (Saccharomyces cerevisiae): 250 µg/mL (≈ 1210 µM)
inhibition at 31.2 µg/mL (Cryptococcus neoformans [14]): 80%
MFC (Aspergillus niger): 125 µg/mL (≈ 606 µM)
inhibition at 31.2 µg/mL (Candida albicans [18]): 80%
inhibition at 15.6 µg/mL (Candida albicans [19]): 80%
MFC (Candida albicans [20]): 250 µg/mL (≈ 1210 µM)
